Measurements taken from ChEMBL document CHEMBL4184092, “Chemical constituents from Taraxacum officinale and their α-glucosidase inhibitory activities” (Bioorg Med Chem Lett, 2018).
Calls of active or inactive are those of the source. The calls are words filed in the database; no cut-off is given here.

Key:
[1] = system: Saccharomyces cerevisiae; experiment: Inhibition of Saccharomyces cerevisiae alpha-glucosidase using p-nitro-phenyl-alpha-D-glucopyranoside as substrate at 200 uM preincubated with enzyme followed by substrate addition measured after 10 mins for every 2.5 to 5 mins relative to control
Summary of the method: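 Sample mixed with baker's yeast alpha-glucosidase stock (0.11 U/ml in 50 mM PBS) and preincubated at 36 °C. pNPG stock (1.35 mM) then added, incubated 10 min at 36 °C, and absorbance at 405 nm read every 2.5–5 min. PBS replaced sample as control. % inhibition = [1 − (ΔAbs sample/ΔAbs control)] × 100; triplicates; IC50 from six-concentration dose-inhibition curve.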

[2] = Inhibition of Saccharomyces cerevisiae alpha-glucosidase using p-nitro-phenyl-alpha-D-glucopyranoside as substrate preincubated with enzyme followed by substrate addition measured after 10 mins for every 2.5 to 5 mins
[3] = system: Saccharomyces cerevisiae; experiment: Competitive inhibition of Saccharomyces cerevisiae alpha-glucosidase using p-nitro-phenyl-alpha-D-glucopyranoside as substrate preincubated with enzyme followed by substrate addition measured after 10 mins by Lineweaver-Burk plot analysis
Summary of the method: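 Baker's yeast alpha-glucosidase (stock 0.11 U/ml in 50 mM PBS) with pNPG at various concentrations, 36 °C. Initial velocity taken as the per-minute change in 405 nm absorbance. Inhibition type assigned from Lineweaver-Burk plots at several inhibitor levels plus an uninhibited series.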

[4] = system: Saccharomyces cerevisiae; experiment: Mixed type inhibition of Saccharomyces cerevisiae alpha-glucosidase using p-nitro-phenyl-alpha-D-glucopyranoside as substrate preincubated with enzyme followed by substrate addition measured after 10 mins by Lineweaver-Burk plot analysis
Summary of the method: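 Baker's yeast α-glucosidase (stock 0.11 U/ml in 50 mM PBS) mixed with sample and incubated at 36 °C, then p-nitrophenyl-α-D-glucopyranoside added at various concentrations and incubated at 36 °C for 10 min. Initial velocity was taken as the rate of change of absorbance at 405 nm per min. Inhibition type was assigned from Lineweaver-Burk plots.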

Compound	inhibition [1] [%]	IC50 [2] [µM]	inhibition [3]	inhibition [4]
COC(=O)/C=C/c1ccc(O)c(O)c1	1.6			
O=C(CO)c1c[nH]c2ccccc12	1.6			
CC1(C)C[C@H](O)C[C@@]2(C)OC(=O)C=C12	8.8			
CC1=CC(=O)CC(C)(C)[C@]1(O)/C=C/[C@@H](C)O[C@@H]1O[C@H](CO)[C@@H](O)[C@H](O)[C@H]1O	9.4			
CC(=O)/C=C/C1=C(C)[C@@H](O)[C@@H](O[C@@H]2O[C@H](CO)[C@@H](O)[C@H](O)[C@H]2O)CC1(C)C	0			
COc1cc(-c2cc(=O)c3c(O)cc(O)cc3o2)cc(OC)c1O [TRICIN]	59.1	162		
O=C1C[C@@H](O[C@@H]2O[C@H](CO)[C@@H](O)[C@H](O)[C@H]2OC(=O)Cc2ccc(O)cc2)CO1	57.6	181		
COc1cc([C@H](OC)[C@@H](CO)Oc2c(OC)cc(-c3cc(=O)c4c(O)cc(O)cc4o3)cc2OC)ccc1O	13.2			
CC1(C)C[C@@H](O)C[C@@]2(C)OC(=O)C=C12	6.4			
COc1cc(-c2oc3cc(O)cc(O)c3c(=O)c2O)cc(O)c1OC	57.4	154		
CC(=O)/C=C/C1=C(C)[C@@H](O)[C@@H](O)CC1(C)C	11.5			
C[C@H]1O[C@H](O[C@H]2[C@H](O)[C@@H](O)[C@@H](O[C@H]3[C@H](O)[C@@H](O)C(O)O[C@@H]3CO)O[C@@H]2CO)[C@H](O)[C@@H](O)[C@@H]1N[C@H]1C=C(CO)[C@@H](O)[C@H](O)[C@H]1O (stereo partly drawn) [ACARBOSE]	51.8	180		
O=c1ccc2cc(O[C@@H]3O[C@H](CO)[C@@H](O)[C@H](O)[C@H]3O)c(O)cc2o1	1.8			
COc1cc(-c2cc(=O)c3c(O)cc(O)cc3o2)cc(OC)c1O[C@@H](CO)[C@@H](O)c1ccc(O)cc1	8.3			
C=C1C(=O)O[C@@H]2/C=C(\C)CC/C=C(\C(=O)O[C@@H]3O[C@H](CO)[C@@H](O)[C@H](O)[C@H]3O)CC[C@@H]12	13.1			
COc1cc(/C=C/CO)cc(OC)c1O[C@@H]1O[C@H](CO)[C@@H](O)[C@H](O)[C@H]1O	1.8			
COc1cc([C@H](OC)[C@H](CO)Oc2c(OC)cc(-c3cc(=O)c4c(O)cc(O)cc4o3)cc2OC)ccc1O	9.1			
CC1=CC(=O)CC(C)(C)[C@@]1(O)/C=C/[C@@H](C)O[C@@H]1O[C@H](CO)[C@@H](O)[C@H](O)[C@H]1O	13.7			
O=C1C[C@@H](O[C@@H]2O[C@H](CO)[C@@H](O)[C@H](OC(=O)Cc3ccc(O)cc3)[C@H]2OC(=O)Cc2ccc(O)cc2)CO1	58.3	152		
O=C(Cc1ccc(O)cc1)O[C@H]1[C@@H](O)[C@H](OC(=O)Cc2ccc(O)cc2)[C@H](OC(=O)Cc2ccc(O)cc2)[C@@H](O)[C@@H]1O	77.6	61.2	Active	
Nc1ncnc2c1ncn2[C@@H]1O[C@H](CO)[C@@H](O)[C@H]1O	10.3			
COC(=O)C[C@@H](CO)O[C@@H]1O[C@H](CO)[C@@H](O)[C@H](OC(=O)Cc2ccccc2)[C@H]1OC(=O)C(=O)c1ccc(O)cc1	56.6	165		
CC(=O)/C=C/[C@]12O[C@@]1(C)C[C@@H](O)CC2(C)C	17.6			
O=c1cc(-c2ccc(O)c(O)c2)oc2cc(O)cc(O)c12 [LUTEOLIN]	99.6	39.8		Active
COc1cc(-c2cc(=O)c3c(O)cc(O)cc3o2)cc(OC)c1O[C@H](CO)[C@@H](O)c1ccc(O)cc1	8.7			
COc1cc(-c2cc(=O)c3c(O)cc(O)cc3o2)ccc1O	56.9			
O=C1C[C@@H](O[C@@H]2O[C@H](CO)[C@@H](O)[C@H](OC(=O)Cc3ccccc3)[C@H]2OC(=O)Cc2ccc(O)cc2)CO1	58.9	145		Active
COC(=O)C[C@@H](CO)O[C@@H]1O[C@H](CO)[C@@H](O)[C@H](OC(=O)Cc2ccccc2)[C@H]1OC(=O)Cc1ccc(O)cc1	59.7	150		
COC(=O)C[C@@H](CO)O[C@@H]1O[C@H](CO)[C@@H](O)[C@H](O)[C@H]1OC(=O)C(=O)c1ccc(O)cc1	56.6	165		
